Data reported in ChEMBL document CHEMBL3585255, “The Cephalostatins. 24. Isolation, Structure, and Cancer Cell Growth Inhibition of Cephalostatin 20” (2015).

Tests used:
Format in all cases: functional
NCI-H460 = experiment: Cytotoxicity against human NCI-H460 cells after 48 hrs by sulforhodamine B assay; conditions: NCI-H460, 48 h
Summary of the method: (§1)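 Cells in RPMI1640 with 5% fetal bovine serum were plated in 96-well plates and incubated 24 h before serial dilutions of compound were added. After 48 h exposure, cells were fixed with trichloroacetic acid and stained with sulforhodamine B, and optical density was read on a plate reader. GI50, the concentration giving 50% reduction in net protein increase, was calculated from the OD data.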

SF-268 = experiment: Cytotoxicity against human SF268 cells after 48 hrs by sulforhodamine B assay; conditions: SF-268, 48 h; summary of the method: as §1
[1] = Cytotoxicity against human KM20L2 cells after 48 hrs by sulforhodamine B assay; conditions: KM-20L2, 48 h; summary of the method: as §1
DU-145 = experiment: Cytotoxicity against human DU145 cells after 48 hrs by sulforhodamine B assay; conditions: DU-145, 48 h; summary of the method: as §1
[2] = Cytotoxicity against human BxPC3 cells after 48 hrs by sulforhodamine B assay; conditions: BXPC-3, 48 h; summary of the method: as §1
MCF7 = experiment: Cytotoxicity against human MCF7 cells after 48 hrs by sulforhodamine B assay; conditions: MCF7, 48 h; summary of the method: as §1

Compound | GI50 (NCI-H460) [nM] | GI50 (SF-268) [nM] | GI50 [1] [nM] | GI50 (DU-145) [nM] | GI50 [2] [nM] | GI50 (MCF7) [nM]
CO[C@H]1c2nc3c(nc2C[C@@H]2CC[C@H]4C5=C[C@@H]6O[C@]7(O[C@](C)(CO)C[C@H]7O)[C@@H](C)[C@]6(O)[C@@]5(C)[C@H](O)C[C@@H]4[C@]21C)C[C@@]1(C)[C@@H](CC[C@H]2C4=CC[C@@H]5[C@H](C)[C@@]6(OC[C@]45C(=O)C[C@@H]21)OC(C)(C)C[C@H]6O)C3 [CEPHALOSTATIN 18] | 2.8 | 7.8 | 3.1 | 20 | 3.3 | 3.3
CO[C@H]1c2nc3c(nc2C[C@@H]2CC[C@H]4C5=CC[C@@H]6[C@H](C)[C@@]7(OC[C@]56C(=O)C[C@@H]4[C@]21C)OC(C)(C)C[C@H]7O)C[C@@]1(C)[C@@H](CC[C@H]2C4=C[C@@H]5O[C@]6(O[C@](C)(CO)C[C@H]6O)[C@@H](C)[C@]5(O)[C@@]4(C)[C@H](O)C[C@@H]21)C3 [CEPHALOSTATIN 19] | 5.3 | 78 | 6.1 | 30 | 3.9 | 7.4
